# Data published in ChEMBL document CHEMBL3853298, “Total synthesis and in vitro bioevaluation of clavaminols A, C, H & deacetyl clavaminol H as potential chemotherapeutic and antibiofilm agents” (Eur J Med Chem, 2016).
# Calls of active or inactive are those of the source. No cut-off for these calls is given here.
# Columns and labels:
# Staphylococcus aureus [1] = assay: Bactericidal activity against Staphylococcus aureus MLS16 MTCC 2940 after 24 hrs; format: functional; details: MLS16 MTCC 2940, 24 h
# Outline: (§1)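 Broth macrodilution in Mueller Hinton broth, compound serially diluted from 150 down to 0. Overnight bacterial culture added to a final 1.5 × 10^8 CFU/mL (0.5 McFarland), 24 h at 37 °C. Suspension then subcultured onto Mueller Hinton agar for 24 h at 37 °C. MBC is the lowest concentration killing the strain. Duplicates.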
# Micrococcus luteus [2] = assay: Bactericidal activity against Micrococcus luteus MTCC 2470 after 24 hrs; format: functional; details: MTCC 2470, 24 h; outline: as §1
# Raoultella planticola [3] = assay: Bactericidal activity against Klebsiella planticola MTCC 530 after 24 hrs; format: functional; details: MTCC 530, 24 h; outline: as §1
# Escherichia coli [4] = assay: Bactericidal activity against Escherichia coli MTCC 739 after 24 hrs; format: functional; details: MTCC 739, 24 h; outline: as §1
# Pseudomonas aeruginosa [5] = assay: Bactericidal activity against Pseudomonas aeruginosa MTCC 2453 after 24 hrs; format: functional; details: MTCC 2453, 24 h; outline: as §1
# Candida albicans [6] = assay: Fungicidal activity against Candida albicans MTCC 183 after 24 hrs; format: functional; details: MTCC 183, 24 h
# Outline: (§2)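 Candida grown overnight in Mueller Hinton broth. Compound serially diluted in the same broth from 150 to 0 and inoculated to a final 1.5 × 10^8 CFU/mL (0.5 McFarland), then 24 h at 37 °C. Tube contents plated onto Mueller Hinton agar for 24 h at 37 °C. MFC is the lowest concentration killing the yeast. Duplicates.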
# Candida albicans [7] = assay: Fungicidal activity against Candida albicans MTCC 227 after 24 hrs; format: functional; details: MTCC 227, 24 h; outline: as §2
# Candida albicans [8] = assay: Fungicidal activity against Candida albicans MTCC 854 after 24 hrs; format: functional; details: MTCC 854, 24 h; outline: as §2
# Candida albicans [9] = assay: Fungicidal activity against Candida albicans MTCC 1637 after 24 hrs; format: functional; details: MTCC 1637, 24 h; outline: as §2
# Candida albicans [10] = assay: Fungicidal activity against Candida albicans MTCC 3017 after 24 hrs; format: functional; details: MTCC 3017, 24 h; outline: as §2
# Candida albicans [11] = assay: Fungicidal activity against Candida albicans MTCC 3018 after 24 hrs; format: functional; details: MTCC 3018, 24 h; outline: as §2
# Candida albicans [12] = assay: Fungicidal activity against Candida albicans MTCC 3958 after 24 hrs; format: functional; details: MTCC 3958, 24 h; outline: as §2
# Candida albicans [13] = assay: Fungicidal activity against Candida albicans MTCC 4748 after 24 hrs; format: functional; details: MTCC 4748, 24 h; outline: as §2
# Candida albicans [14] = assay: Fungicidal activity against Candida albicans MTCC 7315 after 24 hrs; format: functional; details: MTCC 7315, 24 h; outline: as §2
# Candida parapsilosis = assay: Fungicidal activity against Candida parapsilosis MTCC 1744 after 24 hrs; format: functional; details: Lodderomyces parapsilosis, MTCC 1744, 24 h
# Outline: (§3)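 Broth dilution in Mueller Hinton broth with serial compound concentrations from […]. Overnight Candida cultures added to a final 1.5 × 10^8 CFU/mL (0.5 McFarland). Incubated 24 h at 37 °C, then 10 µL of each tube plated on Mueller Hinton agar for 24 h at 37 °C. MFC taken as the lowest concentration that kills the strain. Run in duplicate.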
# [Candida] aaseri = Fungicidal activity against Candida aaseri MTCC 1962 after 24 hrs; format: functional; details: Yamadazyma aaseri, MTCC 1962, 24 h; outline: as §2
# Nakaseomyces glabratus = assay: Fungicidal activity against Candida glabrata MTCC 3019 after 24 hrs; format: functional; details: MTCC 3019, 24 h; outline: as §2
# Pichia kudriavzevii = assay: Fungicidal activity against Candida krusei MTCC 3020 after 24 hrs; format: functional; details: MTCC 3020, 24 h; outline: as §3
# Pichia sporocuriosa = assay: Fungicidal activity against Issatchenkia hanoiensis MTCC 4755 after 24 hrs; format: functional; details: MTCC 4755, 24 h; outline: as §3
# Staphylococcus aureus [15] = assay: Antibiofilm activity against Staphylococcus aureus MTCC 96 incubated for 24 hrs under static condition by crystal violet staining-based assay; format: functional
# Outline: (§4)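 Strains grown overnight in tryptone soy broth with 0.5% glucose. Compound (250 to 0) mixed with inoculum at 5 × 10^5 CFU/mL in polystyrene microtiter plates. Non-adherent cells washed off with PBS; wells stained with 0.1% crystal violet, dye solubilised in 95% ethanol, absorbance read at 540 nm. IC50 for 50% biofilm inhibition taken from dose-response curves. Triplicates, mean ± S.D.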
# Bacillus subtilis = assay: Antibiofilm activity against Bacillus subtilis MTCC 121 incubated for 24 hrs under static condition by crystal violet staining-based assay; format: functional; outline: as §4
# Staphylococcus aureus [16] = assay: Antibiofilm activity against Staphylococcus aureus MLS16 MTCC 2940 incubated for 24 hrs under static condition by crystal violet staining-based assay; format: functional; outline: as §4
# Micrococcus luteus [17] = assay: Antibiofilm activity against Micrococcus luteus MTCC 2470 incubated for 24 hrs under static condition by crystal violet staining-based assay; format: functional; outline: as §4
# Raoultella planticola [18] = assay: Antibiofilm activity against Klebsiella planticola MTCC 530 incubated for 24 hrs under static condition by crystal violet staining-based assay; format: functional; outline: as §4
# Escherichia coli [19] = assay: Antibiofilm activity against Escherichia coli MTCC 739 incubated for 24 hrs under static condition by crystal violet staining-based assay; format: functional; outline: as §4
# Pseudomonas aeruginosa [20] = assay: Antibiofilm activity against Pseudomonas aeruginosa MTCC 2453 incubated for 24 hrs under static condition by crystal violet staining-based assay; format: functional; outline: as §4
# Micrococcus luteus [21] = assay: Induction of intracellular ROS accumulation in Micrococcus luteus MTCC 2470 sessile biofilm cells at 2 to 4 ug/ml after 24 hrs by DCFH-DA staining-based assay; format: functional, cell-based
# Outline: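 Intracellular ROS was measured in M. luteus MTCC 2470 biofilms grown in 24-well plates. Mature biofilms were treated and incubated 24 h at 30 °C together with […] DCFH-DA. Well contents were centrifuged at 5000 × g for 10 min. Fluorescence (ex 485/em 535 nm) was read separately for supernatant and for sessile cells resuspended in PBS. Triplicate, mean ± S.D.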
smiles,measurement,setting,value
CCCCCCCCC[C@H](O)[C@@H](C)N [CLAVAMINOL A],MBC,Staphylococcus aureus [1],7.8 µg/mL
same,MBC,Micrococcus luteus [2],7.8 µg/mL
same,MBC,Raoultella planticola [3],15.6 µg/mL
same,MBC,Escherichia coli [4],15.6 µg/mL
same,MBC,Pseudomonas aeruginosa [5],15.6 µg/mL
same,MFC,Candida albicans [6],62.5 µg/mL
same,MFC,Candida albicans [7],31.2 µg/mL
same,MFC,Candida albicans [8],31.2 µg/mL
same,MFC,Candida albicans [9],62.5 µg/mL
same,MFC,Candida albicans [10],31.2 µg/mL
same,MFC,Candida albicans [11],31.2 µg/mL
same,MFC,Candida albicans [12],62.5 µg/mL
same,MFC,Candida albicans [13],62.5 µg/mL
same,MFC,Candida albicans [14],31.2 µg/mL
same,MFC,Candida parapsilosis,62.5 µg/mL
same,MFC,[Candida] aaseri,62.5 µg/mL
same,MFC,Nakaseomyces glabratus,31.2 µg/mL
same,MFC,Pichia kudriavzevii,15.6 µg/mL
same,MFC,Pichia sporocuriosa,62.5 µg/mL
same,IC50,Staphylococcus aureus [15],4.2 µg/mL
same,IC50,Bacillus subtilis,4.3 µg/mL
same,IC50,Staphylococcus aureus [16],2.2 µg/mL
same,IC50,Micrococcus luteus [17],0.8 µg/mL
same,IC50,Raoultella planticola [18],8.6 µg/mL
same,INH,Escherichia coli [19],5.2 µg/mL
same,INH,Pseudomonas aeruginosa [20],3.6 µg/mL
same,Activity,Micrococcus luteus [21],Active
